Converted amounts (≈) assume the structure as drawn.
Key:
[1] = Toxicity in HUVEC cell lysates.; format: cell-based, Lysate; conditions: human
[2] = biological target: T1, Intercellular adhesion molecule 1 (Homo sapiens, UniProt P05362); assay: Inhibition of intercellular adhesion molecule-1 (ICAM1) in human endothelial cells; format: cell-based, Endothelial cell
How it was run: (§1)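 Whole-cell ELISA on primary HUVECs plated at 5 × 10^4 cells/mL in EBM/2% FBS with growth supplements. Compound preincubated 24 h at 37 °C, then inducer added (TNFα at 5 ng/mL final, or IL-1β or PMA in its place) for 6 h at 37 °C. Mouse monoclonal anti-E-selectin, anti-ICAM-1 or anti-VCAM-1 was applied overnight at 4 °C, then HRP anti-mouse IgG. Detection with OPD, A490. Triplicate assays.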

E-selectin [3] = biological target: T2, E-selectin (Homo sapiens, UniProt P16581); assay: Inhibition of selectin E in human endothelial cells; format: cell-based, Endothelial cell; how it was run: as §1
T2 sequence (P16581 whole entry): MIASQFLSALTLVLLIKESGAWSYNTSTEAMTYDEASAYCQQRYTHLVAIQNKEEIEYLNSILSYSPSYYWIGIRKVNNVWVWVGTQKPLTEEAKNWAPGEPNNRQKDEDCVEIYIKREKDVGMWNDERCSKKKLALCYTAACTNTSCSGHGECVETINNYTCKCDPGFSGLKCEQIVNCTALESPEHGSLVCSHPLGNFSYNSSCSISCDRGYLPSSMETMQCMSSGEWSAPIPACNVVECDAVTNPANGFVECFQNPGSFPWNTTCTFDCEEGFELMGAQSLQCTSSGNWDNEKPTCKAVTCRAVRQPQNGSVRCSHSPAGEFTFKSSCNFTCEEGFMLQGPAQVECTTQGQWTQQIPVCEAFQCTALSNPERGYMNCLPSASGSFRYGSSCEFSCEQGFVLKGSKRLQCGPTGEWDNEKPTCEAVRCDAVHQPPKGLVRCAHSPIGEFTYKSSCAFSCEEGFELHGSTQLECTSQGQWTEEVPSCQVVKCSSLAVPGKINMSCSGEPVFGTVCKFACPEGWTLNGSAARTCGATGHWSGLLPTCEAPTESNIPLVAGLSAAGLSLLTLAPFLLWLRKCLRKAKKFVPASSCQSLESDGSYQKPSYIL

Mus musculus [4] = assay: Efficacy in serum sICAM-1 at 30 mg/kg of oral dosing in an inhaled allergen-induced cell influx in mice.; format: functional
How it was run: (§2)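 Mouse inhaled-allergen model. Compounds or vehicle (0.2% methylcellulose) given orally 18 h and 1 h before the first of two allergen inhalations. Lungs lavaged 24-27 h after the first inhalation. Read-outs were lavage cell count (no./µL), neutrophil and eosinophil percentages, and soluble ICAM-1 in serum and BAL 24 h after antigen. Values are mean ± SE.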

Mus musculus [5] = assay: % Efficacy in eosinophils at 30 mg/kg of oral dosing in an inhaled allergen-induced cell influx in mice.; format: functional, Eosinophil; how it was run: as §2
Mus musculus [6] = assay: % Efficacy in neutrophils at 30 mg/kg of oral dosing in an inhaled allergen-induced cell influx in mice.; format: functional; how it was run: as §2
Mus musculus [7] = assay: Efficacy in lBAL sICAM-1 at 30 mg/kg of oral dosing in an inhaled allergen-induced cell influx in mice.; format: functional; how it was run: as §2
Mus musculus [8] = assay: Efficacy in lavage cells at 30 mg/kg of oral dosing in an inhaled allergen-induced cell influx in mice.; format: functional; how it was run: as §2
[9] = biological target: T1, Intercellular adhesion molecule 1; assay: In vitro inhibitory potency compared to TNF-alpha induced Intercellular adhesion molecule-1 in human endothelial cells (ELISA assay); format: cell-based, Endothelial cell
How it was run: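 Primary HUVECs seeded at 5 × 10^4 cells/mL in EBM/2% FBS with supplements. After 24 h of compound at 37 °C, TNFα was added to 5 ng/mL final for 6 h at 37 °C. Cell-surface ICAM-1 was detected with a mouse monoclonal antibody, then HRP anti-mouse IgG and OPD, with absorbance at 490 nm. Triplicate determinations.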

[10] = biological target: T1, Intercellular adhesion molecule 1; assay: In vitro inhibitory potency compared to PMA induced Intercellular adhesion molecule-1 expression in human endothelial cells (ELISA assay); format: cell-based, Endothelial cell
How it was run: (§3)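 Primary HUVECs seeded at 5 × 10^4 cells/mL in EBM/2% FBS with EGF, bovine brain extract and gentamicin. Compound added next day for 24 h at 37 °C, then inducer (IL-1β or PMA, level not stated) for 6 h at 37 °C. Whole-cell ELISA used mouse monoclonal anti-ICAM-1 or anti-VCAM-1, HRP donkey anti-mouse IgG and OPD, read at 490 nm. Run in triplicate.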

[11] = biological target: T3, E-selectin (Homo sapiens) (UniProt P16581); assay: In vitro inhibitory potency compared to PMA induced Selectin E expression in human endothelial cells (ELISA assay) at 1 uM; format: cell-based; conditions: Endothelial cell
T3 sequence (whole entry): T2 sequence (P16581 whole entry)
How it was run: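 HUVEC whole-cell ELISA with PMA substituted for TNFα as inducer. Compound preincubated 24 h at 37 °C, then 6 h induction at 37 °C. E-selectin detected with mouse monoclonal antibody and HRP anti-mouse IgG, OPD development, A490. Value given as percent inhibition at a single concentration of 1 µM.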

E-selectin [12] = biological target: T2, E-selectin; assay: In vitro inhibitory potency compared to IL1-beta induced Selectin E in human endothelial cells (ELISA assay); format: cell-based, Endothelial cell; how it was run: as §1
E-selectin [13] = biological target: T2, E-selectin; assay: In vitro inhibitory potency compared to TNF-alpha induced Selectin E expression in human endothelial cells (ELISA assay); format: cell-based, Endothelial cell; how it was run: as §1
[14] = biological target: T1, Intercellular adhesion molecule 1; assay: In vitro inhibitory potency compared to IL1-beta induced Intercellular adhesion molecule-1 in human endothelial cells (ELISA assay); format: cell-based, Endothelial cell; how it was run: as §3
[15] = biological target: T4, Vascular cell adhesion protein 1 (Homo sapiens) (UniProt P19320); conditions: Endothelial cell
T4 sequence (whole entry): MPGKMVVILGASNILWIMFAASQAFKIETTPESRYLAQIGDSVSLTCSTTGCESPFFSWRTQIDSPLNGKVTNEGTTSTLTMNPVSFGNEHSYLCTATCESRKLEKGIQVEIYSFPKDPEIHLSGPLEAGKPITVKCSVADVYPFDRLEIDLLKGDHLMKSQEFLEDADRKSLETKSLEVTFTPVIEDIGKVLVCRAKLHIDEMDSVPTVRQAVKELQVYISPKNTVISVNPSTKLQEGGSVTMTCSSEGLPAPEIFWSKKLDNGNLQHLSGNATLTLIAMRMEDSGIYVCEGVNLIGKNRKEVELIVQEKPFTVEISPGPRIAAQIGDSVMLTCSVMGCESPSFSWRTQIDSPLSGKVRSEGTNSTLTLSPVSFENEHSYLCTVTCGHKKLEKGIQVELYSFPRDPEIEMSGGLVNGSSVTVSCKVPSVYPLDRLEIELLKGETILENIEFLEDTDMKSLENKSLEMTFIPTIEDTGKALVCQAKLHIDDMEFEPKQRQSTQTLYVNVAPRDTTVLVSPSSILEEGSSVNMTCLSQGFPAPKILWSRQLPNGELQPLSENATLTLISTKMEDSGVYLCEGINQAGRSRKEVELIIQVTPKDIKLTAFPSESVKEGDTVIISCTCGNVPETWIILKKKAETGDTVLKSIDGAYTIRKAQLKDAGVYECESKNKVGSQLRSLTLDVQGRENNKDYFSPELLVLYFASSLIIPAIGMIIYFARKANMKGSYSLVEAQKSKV

[16] = biological target: T1, Intercellular adhesion molecule 1; assay: In vitro inhibitory potency compared to PMA induced Intercellular adhesion molecule-1 in human endothelial cells (ELISA assay); format: cell-based, Endothelial cell; how it was run: as §1
E-selectin [17] = biological target: T2, E-selectin; assay: In vitro inhibitory potency compared to TNF-alpha induced Selectin E in human endothelial cells (ELISA assay); format: cell-based, Endothelial cell; how it was run: as §1
[18] = Solubility in pH 7.4 buffer.; format: physicochemical
[19] = Solubility in pH 7.4 buffer; format: physicochemical
[20] = Toxicity in HUVEC cell lysates; format: cell-based, Lysate; conditions: human
How it was run: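 Primary HUVECs were plated at 5 × 10^4 cells/mL in EBM/2% FBS with human EGF, bovine brain extract and gentamicin. The next day, compounds were added, at up to 100 µM. TNFα was then added as in the cell ELISA. About 24 h after compound addition, MTS reagent was added, cells were incubated a further 2 h at 37 °C, and absorbance was read at 490 nm.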

[21] = biological target: T1, Intercellular adhesion molecule 1; assay: In vitro inhibitory potency compared to TNF-alpha induced Intercellular adhesion molecule-1 expression in human endothelial cells (ELISA assay); format: cell-based, Endothelial cell
How it was run: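 Primary HUVECs plated at 5 × 10^4 cells/mL in EBM/2% FBS with growth supplements; next day compound added, 24 h at 37 °C, then TNFα to 5 ng/mL final, 6 h at 37 °C. Cell ELISA: mouse monoclonal anti-ICAM-1 overnight at 4 °C, HRP donkey anti-mouse IgG, OPD, absorbance 490 nm; triplicate assay.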

[22] = biological target: T1, Intercellular adhesion molecule 1; assay: In vitro inhibitory potency compared to IL1-beta induced Intercellular adhesion molecule-1 expression in human endothelial cells (ELISA assay); format: cell-based, Endothelial cell
How it was run: (§4)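 Primary HUVECs plated at 5 × 10^4 cells/mL in EBM/2% FBS with growth supplements; next day compound added, 24 h at 37 °C, then IL-1β substituted for TNFα as inducer, 6 h at 37 °C. Cell ELISA: mouse monoclonal anti-ICAM-1 or anti-E-selectin (ELAM-1) overnight at 4 °C, HRP donkey anti-mouse IgG, OPD, absorbance 490 nm.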

E-selectin [23] = biological target: T2, E-selectin; assay: In vitro inhibitory potency compared to IL1-beta induced Selectin E expression in human endothelial cells (ELISA assay); format: cell-based, Endothelial cell; how it was run: as §4
[24] = biological target: T4, Vascular cell adhesion protein 1 (Homo sapiens); conditions: Endothelial cell; remark: listed apart in the source
[25] = Inhibition of selectin E in human endothelial cells; conditions: endothelial cell
[26] = Inhibition of intercellular adhesion molecule-1 (ICAM1) in human endothelial cells; conditions: endothelial cell

T1 sequence (P05362 whole entry): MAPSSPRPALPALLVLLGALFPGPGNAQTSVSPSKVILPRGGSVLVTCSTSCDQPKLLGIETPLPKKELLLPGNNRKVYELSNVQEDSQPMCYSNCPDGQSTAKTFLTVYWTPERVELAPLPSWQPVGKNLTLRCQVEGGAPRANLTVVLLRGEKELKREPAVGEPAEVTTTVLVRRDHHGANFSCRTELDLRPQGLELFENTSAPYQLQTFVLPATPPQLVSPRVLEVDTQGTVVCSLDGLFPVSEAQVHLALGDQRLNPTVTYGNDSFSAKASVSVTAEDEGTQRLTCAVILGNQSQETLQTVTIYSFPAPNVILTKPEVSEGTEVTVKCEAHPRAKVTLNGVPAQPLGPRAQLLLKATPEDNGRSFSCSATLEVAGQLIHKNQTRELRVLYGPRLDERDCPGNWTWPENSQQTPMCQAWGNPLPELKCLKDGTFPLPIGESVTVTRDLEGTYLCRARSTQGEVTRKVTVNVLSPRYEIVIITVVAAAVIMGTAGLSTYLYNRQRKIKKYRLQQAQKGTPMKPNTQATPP

CNC(=O)c1cc2c(Oc3ccc(-n4ccnc4)cc3)cncc2s1
IC50 [1]: > 10000 nM | IC50 [2]: 6 nM | IC50 (E-selectin [3]): 2 nM

Cc1ccc(Oc2cncc3sc(C(N)=O)cc23)cc1
IC50 [1]: 91000 nM | IC50 [2]: 20 nM | IC50 (E-selectin [3]): 20 nM

CNC(=O)c1cc2c(Oc3ccc(C(F)(F)F)cc3)cncc2s1
Efficacy (Mus musculus [4]): 19.6 µg/mL | Efficacy (Mus musculus [5]): 10% | Efficacy (Mus musculus [6]): 48% | Efficacy (Mus musculus [7]): 1.89 µg/mL | Efficacy (Mus musculus [8]): 107 number ul-1

CNC(=O)c1cc2c(Oc3ccc(Cl)cc3)cncc2s1
IC50 [9]: 15 nM | IC50 [2]: 17 nM | IC50 [10]: 15 nM | inhibition [11]: 43% | IC50 (E-selectin [3]): 8 nM | IC50 (E-selectin [12]): 25 nM | IC50 (E-selectin [13]): 20 nM | IC50 [14]: 10 nM | Inhibition at 1uM [15]: 49%

CNC(=O)c1cc2c(Oc3ccc(COCCOCCOC)cc3)cncc2s1
IC50 [9]: 5 nM | IC50 [2]: 5 nM | IC50 [16]: 5 nM | inhibition [11]: 46% | IC50 (E-selectin [3]): 6 nM | IC50 (E-selectin [12]): 5 nM | IC50 (E-selectin [17]): 4 nM | IC50 [14]: 2 nM

COCc1ccc(Oc2cncc3sc(C(N)=O)cc23)cc1
IC50 [2]: 16 nM | IC50 (E-selectin [3]): 16 nM | solubility [18]: 6.2 µg/mL (≈ 19.7 µM)

CNC(=O)c1cc2c(Oc3ccc(C(=N)NO)cc3)cncc2s1
IC50 [1]: > 10000 nM | IC50 [2]: 59 nM | IC50 (E-selectin [3]): 13 nM

CNC(=O)c1cc2c(Oc3ccc(COC)cc3)cncc2s1
solubility [19]: 4.8 µg/mL (≈ 14.6 µM) | IC50 [2]: 17 nM | IC50 (E-selectin [3]): 13 nM

NC(=O)c1cc2c(Oc3ccc(C(O)CO)cc3)cncc2s1 (stereo not drawn)
IC50 [2]: 680 nM | IC50 (E-selectin [3]): 670 nM | solubility [18]: 15.3 µg/mL (≈ 46.3 µM)

Cc1ccc(Sc2cncc3sc(C(N)=O)cc23)cc1
IC50 [20]: 152000 nM | IC50 [21]: 15 nM | IC50 [22]: 10 nM | IC50 [10]: 30 nM | inhibition [11]: 44% | IC50 (E-selectin [23]): 25 nM | IC50 (E-selectin [13]): 15 nM | Inhibition at 1uM [24]: 45% | IC50 [25]: 20 nM | IC50 [26]: 25 nM

NC(=O)c1cc2c(Oc3ccc(CO)cc3)cncc2s1
solubility [19]: 6.9 µg/mL (≈ 23 µM)

COCCOCCOCc1ccc(Oc2cncc3sc(C(N)=O)cc23)cc1
solubility [18]: 160 µg/mL (≈ 398 µM)

CC(C)c1ccc(Oc2cncc3sc(C(N)=O)cc23)cc1
IC50 [1]: 34000 nM | IC50 [2]: 47 nM | IC50 (E-selectin [3]): 76 nM

CCOCCOCCOCC1(c2ccc(Oc3cncc4sc(C(=O)NC)cc34)cc2)CC1
IC50 [1]: > 10 µg/mL

CNC(=O)c1cc2c(Oc3ccc(COCCOC)cc3)cncc2s1
IC50 [2]: 8 nM | IC50 (E-selectin [3]): 7 nM | solubility [18]: 25.7 µg/mL (≈ 69 µM)

CCOCCOCCOCC(F)(F)c1ccc(Oc2cncc3sc(C(=O)NC)cc23)cc1
IC50 [2]: 26 nM | IC50 (E-selectin [3]): 110 nM

NC(=O)c1cc2c(Oc3ccc(/C=C/C(=O)NCCN4CCOCC4)cc3)cncc2s1
IC50 [2]: 32 nM | IC50 (E-selectin [3]): 34 nM

From ChEMBL document CHEMBL1134459 (J Med Chem, 2001)
